Reference: ChEMBL document CHEMBL6177937, “Design, synthesis, and biological evaluation of novel thiazole derivatives as PI3K/mTOR dual inhibitors” (RSC Med Chem, 2024)

Tests used:
[1] = system: HL-60; assay: Induction of apoptosis in human HL-60 cells assessed as increase in caspase-3 level measured after 24 hrs by ELISA relative to control
[2] = system: DU-145; assay: Growth inhibition of human DU-145 cells measured after 48 hrs by SRB assay; assay type: functional
Method in brief: (§1)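 NCI 60-line format with five concentrations (10-fold or ½-log serial dilutions) from DMSO stocks in medium with 50 μg/mL gentamicin. Cells preincubated 24 h, then exposed 48 h at 37°C, 5% CO2. Time-zero plates TCA-fixed. SRB absorbance read at 515 nm. GI50 taken from [(Ti−Tz)/(C−Tz)]×100 = 50. Out-of-range values are expressed as > or < the highest or lowest concentration tested.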

[3] = system: HL-60; assay: Induction of apoptosis in human HL-60 cells assessed as increase in total apoptotic cells measured after 24 hrs by Annexin-V/propidium iodide staining based flow cytometry relative to control; assay type: functional
[4] = system: HOP-92; assay: Growth inhibition of human HOP-92 cells measured after 48 hrs by SRB assay; assay type: functional
Method in brief: as §1

[5] = system: COLO 205; assay: Growth inhibition of human COLO 205 cells measured after 48 hrs by SRB assay; assay type: functional
Method in brief: as §1

[6] = system: MOLT-4; assay: Growth inhibition of human MOLT-4 cells measured after 48 hrs by SRB assay; assay type: functional
Method in brief: as §1

[7] = system: HT-29; assay: Growth inhibition of human HT-29 cells measured after 48 hrs by SRB assay; assay type: functional
Method in brief: as §1

[8] = system: HOP-62; assay: Growth inhibition of human HOP-62 cells measured after 48 hrs by SRB assay; assay type: functional
Method in brief: as §1

[9] = system: HL-60; assay: Induction of apoptosis in human HL-60 cells assessed as necrotic cells measured after 24 hrs by Annexin-V/propidium iodide staining based flow cytometry (reference value: 0.61%); assay type: functional
[10] = system: MCF7; assay: Growth inhibition of human MCF7 cells measured after 48 hrs by SRB assay; assay type: functional
Method in brief: as §1

[11] = system: PC-3; assay: Growth inhibition of human PC-3 cells measured after 48 hrs by SRB assay; assay type: functional
Method in brief: (§2)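 NCI 60-line SRB screen: cells seeded […], grown 24 h at 37°C, 5% CO2, then exposed 48 h to five concentrations (10-fold or ½-log dilutions from DMSO stock). Adherent cells fixed with cold TCA (final 10%), suspension cells with 80% TCA (final 16%); SRB stained, read at 515 nm. GI50 from time-zero, control and treated absorbances.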

[12] = system: MDA-MB-231; assay: Growth inhibition of human MDA-MB-231 cells measured after 48 hrs by SRB assay; assay type: functional
Method in brief: as §1

[13] = system: NCI-H522; assay: Growth inhibition of human NCI-H522 cells measured after 48 hrs by SRB assay; assay type: functional
Method in brief: as §1

[14] = system: HL-60; assay: Cytotoxicity against human HL-60 cells assessed as reduction in cell viability measured after 24 hrs by MTT assay; assay type: functional, cell-based; conditions: HL-60, 24 h
Method in brief: (§3)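 MTT viability with 24 h incubation in 96-well plates. Five semi-log concentrations from 0.01 to 100 μM. Formazan absorbance read at 570 nm, with 690 nm background subtracted. Run in triplicate. IC50 obtained by sigmoidal dose-response fitting. Cells are leukemia HL-60(TB) and normal lymphocytes (PCS-800-017).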

[15] = system: SNB-75; assay: Growth inhibition of human SNB-75 cells measured after 48 hrs by SRB assay; assay type: functional
Method in brief: as §2

[16] = system: MDA-MB-435; assay: Growth inhibition of human MDA-MB-435 cells measured after 48 hrs by SRB assay; assay type: functional
Method in brief: as §1

[17] = system: Hs-578T; assay: Growth inhibition of human Hs-578T cells measured after 48 hrs by SRB assay; assay type: functional; conditions: for CC50: read-out: LC50 (the source's name)
Method in brief: as §1

[18] = system: M14; assay: Growth inhibition of human M14 cells measured after 48 hrs by SRB assay; assay type: functional
Method in brief: as §1

[19] = system: IGROV-1; assay: Growth inhibition of human IGROV-1 cells measured after 48 hrs by SRB assay; assay type: functional
Method in brief: as §1

[20] = system: TK-10; assay: Growth inhibition of human TK-10 cells measured after 48 hrs by SRB assay; assay type: functional
Method in brief: as §2

[21] = system: UACC-257; assay: Growth inhibition of human UACC-257 cells measured after 48 hrs by SRB assay; assay type: functional; conditions: for CC50: read-out: LC50 (the source's name)
Method in brief: as §2

[22] = system: HL-60; assay: Growth inhibition of human HL-60 cells measured after 48 hrs by SRB assay; assay type: functional; conditions: for CC50: read-out: LC50 (the source's name)
Method in brief: as §1

[23] = system: SK-OV-3; assay: Growth inhibition of human SK-OV-3 cells measured after 48 hrs by SRB assay; assay type: functional
Method in brief: as §2

[24] = system: HL-60; assay: Induction of apoptosis in human HL-60 cells assessed as early apoptotic cells measured after 24 hrs by Annexin-V/propidium iodide staining based flow cytometry (reference value: 0.61%); assay type: functional
[25] = system: CCRF-CEM; assay: Growth inhibition of human CCRF-CEM cells measured after 48 hrs by SRB assay; assay type: functional
Method in brief: as §1

[26] = system: SF-295; assay: Growth inhibition of human SF-295 cells measured after 48 hrs by SRB assay; assay type: functional; conditions: for CC50: read-out: LC50 (the source's name)
Method in brief: as §2

[27] = system: T47D; assay: Growth inhibition of human T47D cells measured after 48 hrs by SRB assay; assay type: functional
Method in brief: as §2

[28] = system: NCI-H23; assay: Growth inhibition of human NCI-H23 cells measured after 48 hrs by SRB assay; assay type: functional
Method in brief: as §1

[29] = system: OVCAR-4; assay: Growth inhibition of human OVCAR-4 cells measured after 48 hrs by SRB assay; assay type: functional
Method in brief: as §1

[30] = Cytotoxicity against human PCS-800-017 cells assessed as reduction in cell viability measured after 24 hrs by MTT assay; assay type: toxicity, cell-based
Method in brief: as §3

[31] = system: HCC 2998; assay: Growth inhibition of human HCC 2998 cells measured after 48 hrs by SRB assay; assay type: functional
Method in brief: as §1

[32] = system: SK-MEL-5; assay: Growth inhibition of human SK-MEL-5 cells measured after 48 hrs by SRB assay; assay type: functional
Method in brief: as §2

[33] = system: NCI-H226; assay: Growth inhibition of human NCI-H226 cells measured after 48 hrs by SRB assay; assay type: functional
Method in brief: as §1

[34] = system: SK-MEL-2; assay: Growth inhibition of human SK-MEL-2 cells measured after 48 hrs by SRB assay; assay type: functional
Method in brief: as §2

[35] = system: SK-MEL-28; assay: Growth inhibition of human SK-MEL-28 cells measured after 48 hrs by SRB assay; assay type: functional
Method in brief: as §2

## O=[N+]([O-])c1cc(/C=N/Nc2nc(-c3ccc(Cl)cc3)cs2)ccc1Cl
[1]
  fold change (FC): 3.48
[2]
  GI50: 1.63 µM
  TGI: 3.07 µM
[3]
  fold change (FC): 19.9
[4]
  GI50: 2.59 µM
  TGI: 10.8 µM
[5]
  GI50: 15.4 µM
  TGI: 29.7 µM
[6]
  GI50: 3.43 µM
  TGI: 24.1 µM
[7]
  GI50: 3.6 µM
  TGI: 15.4 µM
[8]
  GI50: 8.87 µM
  TGI: 22.4 µM
[9]
  Activity: 3.64%
[10]
  GI50: 1.79 µM
  TGI: 3.81 µM
[11]
  GI50: 1.91 µM
  TGI: 4.46 µM
[12]
  GI50: 17.4 µM
  TGI: 42.6 µM
[13]
  GI50: 9.45 µM
  TGI: 67.6 µM
[14]
  IC50: 2.29 µM
[15]
  GI50: 14.8 µM
  TGI: 40.1 µM
[16]
  GI50: 23.2 µM
  TGI: 98.3 µM
[17]
  GI50: 2.36 µM
  TGI: 6.14 µM
  CC50: > 100 µM
[18]
  GI50: 17 µM
  TGI: 45.6 µM
[19]
  GI50: 13.6 µM
  TGI: 37.4 µM
[20]
  GI50: 28.1 µM
  TGI: 84 µM
[21]
  GI50: 7.52 µM
  TGI: 22 µM
  CC50: 51.6 µM
[22]
  GI50: 2.29 µM
  TGI: 7.43 µM
  CC50: > 100 µM
[23]
  GI50: 21.8 µM
  TGI: 65 µM
[24]
  Activity: 23.62%
[25]
  GI50: 3.62 µM
  TGI: 52.9 µM
[26]
  GI50: 14.9 µM
  TGI: 28.3 µM
  CC50: 53.8 µM
[27]
  GI50: 1.8 µM
  TGI: 3.81 µM
[28]
  GI50: 12.5 µM
  TGI: 40.9 µM
[29]
  GI50: 8.25 µM
  TGI: 35.9 µM
[30]
  IC50 at 24 h: 22.7 µM
[31]
  GI50: 1.87 µM
  TGI: 3.55 µM
[32]
  GI50: 10.3 µM
  TGI: 24.5 µM
[33]
  GI50: 4.21 µM
  TGI: 32.6 µM
[34]
  GI50: 24 µM
  TGI: 81.5 µM
[35]
  GI50: 17.2 µM
  TGI: 46.4 µM

## CCOc1cc(/C=N/Nc2nc(-c3cccc([N+](=O)[O-])c3)cs2)ccc1O
[1]
  fold change (FC): 4.61
[2]
  GI50: 3.43 µM
  TGI: 11.6 µM
[3]
  fold change (FC): 23.07
[4]
  GI50: 3.2 µM
  TGI: 30.9 µM
[5]
  GI50: 16.4 µM
  TGI: 38.7 µM
[6]
  GI50: 1.74 µM
  TGI: 5.94 µM
[7]
  GI50: 33.7 µM
  TGI: > 100 µM
[8]
  GI50: 2.51 µM
  TGI: 6.92 µM
[9]
  Activity: 4.93%
[10]
  GI50: 2.86 µM
  TGI: 10.9 µM
[11]
  GI50: 2.54 µM
  TGI: 11.4 µM
[12]
  GI50: 1.78 µM
  TGI: 3.88 µM
[13]
  GI50: 1.85 µM
  TGI: 4.21 µM
[14]
  IC50: 2.32 µM
[15]
  GI50: 2.72 µM
  TGI: 13.1 µM
[16]
  GI50: 2.7 µM
  TGI: 9.14 µM
[17]
  GI50: 3.38 µM
  TGI: 39.2 µM
  CC50: > 100 µM
[18]
  GI50: 1.85 µM
  TGI: 3.89 µM
[19]
  GI50: 2.46 µM
  TGI: 7.23 µM
[20]
  GI50: 4.42 µM
  TGI: 16.1 µM
[21]
  GI50: 1.71 µM
  TGI: 3.23 µM
  CC50: 6.08 µM
[22]
  GI50: 2.32 µM
  TGI: 7.84 µM
  CC50: > 100 µM
[23]
  GI50: 3.36 µM
  TGI: 27.8 µM
[24]
  Activity: 31.19%
[25]
  GI50: 2.03 µM
  TGI: 29.6 µM
[26]
  GI50: 2 µM
  TGI: 4.28 µM
  CC50: 9.16 µM
[27]
  GI50: 3.69 µM
  TGI: 16.3 µM
[28]
  GI50: 1.99 µM
  TGI: 5.14 µM
[29]
  GI50: 2.41 µM
  TGI: 8.05 µM
[30]
  IC50 at 24 h: 28.6 µM
[31]
  GI50: 3.43 µM
  TGI: 19.8 µM
[32]
  GI50: 2.73 µM
  TGI: 9.14 µM
[33]
  GI50: 2.36 µM
  TGI: 6.22 µM
[34]
  GI50: 2.48 µM
  TGI: 6.75 µM
[35]
  GI50: 2.27 µM
  TGI: 5.97 µM
